Laboratory results: the RNAGym collection of RNA variant scans (doi:10.1126/science.aae0568)
Variants at the floor of the assay were thinned out.

B1: tRNA (parent)
chain: GUUCCGUUGGCGUAAUGGUAACGCGUCUCCCUCCUAAGGAGAAGACUGCGGGUUCGAGUCCCGUACGGAACG

Variants of: B1
Assay: yeast fitness relative to wild type (ratio to wild type); higher = fitter; tRNA-Arg(CCU), competitive growth, 37 C, YPD
Procedure, shortened: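 Amplicons of the tRNA-Arg(CCU) gene were sequenced, 100-nucleotide paired-end, from the start population and from each end population of a pooled yeast competition. The competition, in six parallel replicates, lasted 24 hours in YPD at 37°C. Fitness relative to wild type was calculated from changes in genotype frequencies. Genotypes had to have ≥ 100 starting reads, and estimates < 0.5 were set to 0.5.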
Work on U16A A37U C62A yielded a yeast fitness of no more than 0.5. For U16A C24U G44C, the yeast fitness was 0.6. In the case of U16A A21C A36G G44A U59A, the yeast fitness is reported as no more than 0.5. For A15U U19C C31A G41C, the yeast fitness was 0.596. Variant U16A A57C C66U A69C has a yeast fitness of no more than 0.5. U16A G18A C31U A69C gave a yeast fitness of no more than 0.5. For A15U U53A, the yeast fitness was 0.648. In the case of U16A C31A C33G G38A, the yeast fitness is reported as no more than 0.5. Work on U16C A21G A40C A42U C46U C49U G51A A70G yielded a yeast fitness of no more than 0.5. Work on U16A G23C C29G G50A A65G yielded a yeast fitness of 0.751. Work on U16A C27G C49A A69G yielded a yeast fitness of 0.532. Variant U16A U28A has a yeast fitness of 0.636. Variant U16A G48C C66U has a yeast fitness of 0.705. U16A A37U G56A A65U gave a yeast fitness of no more than 0.5. For A15U U19A A45C C55U A57U, the yeast fitness was 0.583. Variant U16A G23C U26A C29U A42U G48A has a yeast fitness of 0.557. Work on U16A C24G U35G yielded a yeast fitness of no more than 0.5. For U16A C30A A43C, the yeast fitness was 1.04. Variant U16A C33G A36U has a yeast fitness of 0.57. For U16A G38A A65G C66G, the yeast fitness was no more than 0.5. Work on U16A A37G A43G yielded a yeast fitness of no more than 0.5. U16A C24U C30G U35A C49A G67C showed a yeast fitness of 0.751. In the case of U16C A37C A42G G56C, the yeast fitness is reported as no more than 0.5. In the case of U16A A21U A45C, the yeast fitness is reported as no more than 0.5. Work on A15U U16C U35A G44A yielded a yeast fitness of no more than 0.5. U16C A40U A57C C66U gave a yeast fitness of no more than 0.5. Variant U16A C27A C62G has a yeast fitness of no more than 0.5. A15U U26A gave a yeast fitness of 0.666. For A15U U26C, the yeast fitness was 0.81. U16A A45C G63C U64C C66U gave a yeast fitness of no more than 0.5. With A15U U16C G38C G39A A43C C60G A65C the yeast fitness was no more than 0.5. In the case of U16A G38C, the yeast fitness is reported as 0.749. With U16A A45U the yeast fitness was 1. For U16A U26A, the yeast fitness was 0.974. Work on U16A G68A yielded a yeast fitness of 1.08. For U16A G68U, the yeast fitness was 0.837. Work on U16A C22G C34U G51A yielded a yeast fitness of no more than 0.5. U16A G17A A57G C66U showed a yeast fitness of no more than 0.5. A15U U32G G44A gave a yeast fitness of 0.555. U16A A21C C34A A37C G68A gave a yeast fitness of no more than 0.5. U16A G25A U28A gave a yeast fitness of no more than 0.5. For U16A G18C A36G G48C, the yeast fitness was no more than 0.5. Variant U16C A20G has a yeast fitness of 0.976. Variant U16C A20U has a yeast fitness of 0.889. With U16C A20C the yeast fitness was 0.995. U16A A43C C49U showed a yeast fitness of 0.656. U16A G52A A70C gave a yeast fitness of no more than 0.5. U16A A69U showed a yeast fitness of 1.03. In the case of U16A G58A, the yeast fitness is reported as 0.859. Work on U16A G68A A70C yielded a yeast fitness of 0.606. Work on A15U U28A C33G U64A yielded a yeast fitness of no more than 0.5. Variant U16C A21C G41C A43C C66G A70U has a yeast fitness of no more than 0.5. With U16A A21C G44A U59A the yeast fitness was 0.847. Variant U16A G25C has a yeast fitness of 0.974. Variant U16A C22G A45C has a yeast fitness of 0.607. In the case of A15U U16G G39A C60G A70G, the yeast fitness is reported as no more than 0.5. Work on U16A G18A C31G yielded a yeast fitness of 0.527. U16A A37C gave a yeast fitness of 0.653. With U16A G63C the yeast fitness was 0.676. Variant U16A G50C U54G A69C has a yeast fitness of no more than 0.5. Work on U16A C29G C46U C49U U59G A65U G68A yielded a yeast fitness of 0.537. U16A A20G C62A gave a yeast fitness of 0.546. Work on U16A G18A yielded a yeast fitness of 0.846. Work on A15U U28A C33G G56A yielded a yeast fitness of no more than 0.5. U16A A37C C60A U64C gave a yeast fitness of no more than 0.5. Work on U16A A20G C27U G41C G63A yielded a yeast fitness of no more than 0.5. Work on U16C A40U A57C yielded a yeast fitness of no more than 0.5. For U16C A40U A65C, the yeast fitness was 0.626. In the case of A15U U26A C60U G67A, the yeast fitness is reported as no more than 0.5. Work on U16A yielded a yeast fitness of 0.992. U16C showed a yeast fitness of 1.01. With U16C A21C C49A A57G G58A C66U G68A the yeast fitness was no more than 0.5. U16A C24G U47C showed a yeast fitness of 0.536. Work on U16A G23C C29U C31G U47A yielded a yeast fitness of no more than 0.5. U16A U19A A43C G56A gave a yeast fitness of no more than 0.5. U16A G18C U35A C55G A69G showed a yeast fitness of 0.64. U16A A37G A40C G58A showed a yeast fitness of 0.604. Work on U16A A21U C46U C61G yielded a yeast fitness of no more than 0.5. U16A A42G gave a yeast fitness of 0.749. Work on U16A C31A A65C yielded a yeast fitness of no more than 0.5. Variant U16C A37C C55G A69U has a yeast fitness of no more than 0.5. A15U U28A gave a yeast fitness of 0.57. In the case of U16A C55A C61A, the yeast fitness is reported as no more than 0.5. With U16A U53G C62G the yeast fitness was no more than 0.5. In the case of A15U U19C C31U A40C, the yeast fitness is reported as no more than 0.5. In the case of U16A C33U G38C, the yeast fitness is reported as 0.625. Variant U16A U32C A37U C49G has a yeast fitness of 0.516. U16A A21C C29U gave a yeast fitness of no more than 0.5. U16A A45G G50A gave a yeast fitness of no more than 0.5. In the case of U16A A42U G56A G58A, the yeast fitness is reported as 0.817. In the case of U16C A20G U32C, the yeast fitness is reported as 0.684. In the case of U16A C31A C33A U35C U47A, the yeast fitness is reported as no more than 0.5. U16A C34U A36G A40C G44C gave a yeast fitness of no more than 0.5. Variant U16A U47C A65U has a yeast fitness of 0.727. In the case of U16A A20C C24G C33G, the yeast fitness is reported as no more than 0.5. With U16A C31A the yeast fitness was 0.645. For U16A C31U, the yeast fitness was 0.979. With U16A A21U C27U A40U C66A the yeast fitness was no more than 0.5. Work on U16A G23C C29U C31G A57C yielded a yeast fitness of no more than 0.5. Work on U16A C55U C61G A65G yielded a yeast fitness of no more than 0.5. U16A A42C U54A showed a yeast fitness of no more than 0.5. A15U U28C G44A A57G gave a yeast fitness of no more than 0.5. With U16A G52A the yeast fitness was 0.827. Variant U16A C29G A42G C46G A65U has a yeast fitness of no more than 0.5. In the case of U16A C27G U64C C66U G67A, the yeast fitness is reported as no more than 0.5. In the case of U16A C24U C34G G38C, the yeast fitness is reported as no more than 0.5. Work on U16A C24U C33U A36U A40U yielded a yeast fitness of no more than 0.5. Work on U16A C29U A37G yielded a yeast fitness of no more than 0.5. Work on U16A C34A A40U G44A G63A yielded a yeast fitness of no more than 0.5. U16A U28G U47G U54A showed a yeast fitness of 0.56. Variant U16A G23A C29U C34G G58A has a yeast fitness of no more than 0.5. U16A C30G G44C gave a yeast fitness of no more than 0.5. Variant U16A G18C G39A G52A has a yeast fitness of no more than 0.5. With A15U U16C G18C C29A A43G A45G C62G the yeast fitness was no more than 0.5. Variant A15U U16C A40U has a yeast fitness of no more than 0.5. Variant U16A A45G G58A has a yeast fitness of 0.591. In the case of U16A G18C A20G C22U A65C, the yeast fitness is reported as no more than 0.5. In the case of U16A A40C C55A C66A, the yeast fitness is reported as no more than 0.5. With U16A A21G C27G A57G the yeast fitness was no more than 0.5. For U16C A20U G25C C60A, the yeast fitness was no more than 0.5. Work on U16A C55G yielded a yeast fitness of 0.54. With A15U U53G A57C A69U the yeast fitness was 0.625. U16A C34U G38A A42U gave a yeast fitness of no more than 0.5. Work on A15U U19A A20G A40U A43U C60G C62U A69G yielded a yeast fitness of no more than 0.5. Work on U16A G23A C29U C34G yielded a yeast fitness of 0.734. U16A G63A G67C gave a yeast fitness of no more than 0.5. U16A C60A showed a yeast fitness of 0.668. U16C A21U C62U showed a yeast fitness of no more than 0.5. For U16C A36G G50A, the yeast fitness was 0.594. Variant U16A G25C C46G has a yeast fitness of 1.07. Variant U16A A20G has a yeast fitness of 0.961. For U16A A20U, the yeast fitness was 0.855. Variant U16A A21C has a yeast fitness of 0.686. With A15U G68A the yeast fitness was 0.62. Work on U16A C55A G68A yielded a yeast fitness of no more than 0.5. Variant U16A G39A C46G has a yeast fitness of 0.695. With U16C A21G A70C the yeast fitness was 0.725. With U16A G39A A42G C55A C62A C66U the yeast fitness was 0.528. Variant U16A G17A C22G has a yeast fitness of 0.578. U16A G18A C31U C66U showed a yeast fitness of no more than 0.5. U16A U28A U64C showed a yeast fitness of 0.568. In the case of U16A U19A C46U, the yeast fitness is reported as 1. Work on U16A U64C yielded a yeast fitness of 0.929. In the case of U16A U19G C33U A40C G41A A43C C60U C61G, the yeast fitness is reported as no more than 0.5. With U16A C46U C55A the yeast fitness was no more than 0.5. With U16A A20U C24G C33G A65G C66A the yeast fitness was no more than 0.5. A15U U28A C49U U59A C66A showed a yeast fitness of no more than 0.5. A15U U16C A65G gave a yeast fitness of no more than 0.5. Work on U16C A20G C29U C62U yielded a yeast fitness of no more than 0.5. In the case of U16A C31A A69C, the yeast fitness is reported as 0.633. With U16A G23C C29U G58A the yeast fitness was no more than 0.5. In the case of U16A C30A A69U, the yeast fitness is reported as 0.979. U16A U28G C66U showed a yeast fitness of no more than 0.5. For U16A C22A G56A, the yeast fitness was 0.696. U16A C22A C66U showed a yeast fitness of 0.675. For U16A C30U A40C, the yeast fitness was no more than 0.5. For U16A C30A U35G, the yeast fitness was no more than 0.5. In the case of A15U U28A C33G, the yeast fitness is reported as 0.561. For U16A C61G, the yeast fitness was 0.631. In the case of U16A C61U, the yeast fitness is reported as 1.02. Variant U16A U47C C66U has a yeast fitness of 0.893. In the case of U16A A21G C34U G67C, the yeast fitness is reported as no more than 0.5. Work on A15U U35C G41A C60A A65U A69G yielded a yeast fitness of 0.563. Variant U16A A20U C24G C33G C61A G67C has a yeast fitness of 0.561. U16A G17C C61G A70C gave a yeast fitness of no more than 0.5. Work on U16C A21C C31A A37G C55A yielded a yeast fitness of no more than 0.5. Variant U16A C24G A43C G63A has a yeast fitness of no more than 0.5.
